In BindingDB's records for doi:10.1016/j.bmc.2013.02.060 (National Institute On Drug Abuse and The National Institute …, 2013):

Biological target: Delta-type opioid receptor (Homo sapiens, UniProt P41143)
Test: Displacement of [3H]DADLE from human recombinant delta opioid receptor expressed in CHO cell membranes after 2 hrs by liquid scintillation counting analysis
Procedure, shortened: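 Human DOR stably expressed in CHO cells; washed membranes (~30 µg protein/tube) incubated with ~2 nM [3H]DADLE and 10 drug concentrations in 50 mM Tris-HCl pH 7.4 with protease inhibitors, 2 h at 25 °C. Levallorphan defined nonspecific binding.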

Chain of Delta-type opioid receptor (P41143 whole entry): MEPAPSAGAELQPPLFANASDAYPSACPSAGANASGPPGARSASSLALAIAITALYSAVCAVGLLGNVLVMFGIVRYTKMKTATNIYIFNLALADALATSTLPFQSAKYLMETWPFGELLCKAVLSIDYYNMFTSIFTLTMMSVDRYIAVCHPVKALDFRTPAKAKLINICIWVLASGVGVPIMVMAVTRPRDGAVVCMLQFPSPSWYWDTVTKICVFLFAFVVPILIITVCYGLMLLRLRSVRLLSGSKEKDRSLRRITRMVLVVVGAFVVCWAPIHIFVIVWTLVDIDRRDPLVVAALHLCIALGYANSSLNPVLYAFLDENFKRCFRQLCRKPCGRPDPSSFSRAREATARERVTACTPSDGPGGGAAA

Row | SMILES | Ki
1 | CN1CC[C@@]2(CCc3ccccc3F)c3cc(O)ccc3O[C@H]2C1 | 52 nM
2 | Oc1ccc2c(c1)[C@]1(CCc3ccccc3)CCN(CCCc3ccccc3)C[C@@H]1O2 | 111 nM
3 | Oc1ccc2c(c1)[C@]1(CCc3ccccc3)CCN(CCc3ccccc3C(F)(F)F)C[C@@H]1O2 | 136 nM
4 | Oc1ccc2c(c1)[C@]1(CCc3ccccc3)CCN(CCc3ccccc3F)C[C@@H]1O2 | 26 nM
5 | CN1CC[C@@]2(CCc3ccc(F)cc3)c3cc(O)ccc3O[C@H]2C1 | 128 nM
6 | Oc1ccc2c(c1)[C@]1(CCc3ccccc3)CCN(CC3CC3)C[C@@H]1O2 | 24 nM
7 | CN1CC[C@@]2(CCCCCc3ccccc3)c3cc(O)ccc3O[C@H]2C1 | 75 nM
8 | Oc1ccc2c(c1)[C@]1(CCc3ccccc3)CCN(CCc3ccc(F)cc3)C[C@@H]1O2 | 34 nM
9 | CN1CC[C@@]2(C)c3cc(O)ccc3O[C@H]2C1 | > 10000 nM
10 | Oc1ccc2c(c1)[C@]1(CCc3ccccc3)CCN(CCc3ccccc3)C[C@@H]1O2 | 39 nM
11 | Oc1ccc2c(c1)[C@]1(CCc3ccccc3)CCN(CCc3ccc(C(F)(F)F)cc3)C[C@@H]1O2 | 26 nM
12 | CCCC[C@@]12CCN(C)C[C@@H]1Oc1ccc(O)cc12 | 207 nM
13 | Oc1ccc2c(c1)[C@]1(CCc3ccccc3)CCN(CCc3cccc(C(F)(F)F)c3)C[C@@H]1O2 | 63 nM
